Laboratory results reported in ChEMBL document CHEMBL2406983, “Synthesis and the 5-HT6 receptor antagonistic effect of 3-arylsulfonylamino-5,6-dihydro-6-substituted pyrazolo[3,4]pyridinones for neuropathic pain treatment” (Bioorg Med Chem Lett, 2013).
Active and inactive are the calls of the source. The calls are words filed in the database; no cut-off is given here.

Legend:
[1] = target: T1, 5-hydroxytryptamine receptor 6 (Homo sapiens, UniProt P50406); assay: Antagonist activity at human 5-HT6 receptor expressed in human HeLa cells assessed as inhibition of 5-HT-induced cAMP accumulation at 10 uM pretreated for 10 mins before 5-HT addition measured after 30 mins; assay type: functional, cell-based
T1 sequence (P50406 whole entry): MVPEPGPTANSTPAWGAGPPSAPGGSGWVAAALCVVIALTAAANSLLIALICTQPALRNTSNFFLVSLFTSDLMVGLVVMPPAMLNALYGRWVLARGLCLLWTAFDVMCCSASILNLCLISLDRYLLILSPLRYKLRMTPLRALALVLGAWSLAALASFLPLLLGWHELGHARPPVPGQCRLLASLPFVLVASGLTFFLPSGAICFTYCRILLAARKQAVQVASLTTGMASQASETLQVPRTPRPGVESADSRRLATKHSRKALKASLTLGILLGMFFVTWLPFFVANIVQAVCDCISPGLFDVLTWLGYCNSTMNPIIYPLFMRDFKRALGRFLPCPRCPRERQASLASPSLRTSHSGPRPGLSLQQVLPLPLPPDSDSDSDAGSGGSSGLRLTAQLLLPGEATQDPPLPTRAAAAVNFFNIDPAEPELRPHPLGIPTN
How it was run: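 HeLa cells stably expressing human 5-HT6 receptor, grown at 37 °C in 5% CO2/95% air, suspended in PBS with 2 mM IBMX. Compound pretreatment 10 min, then 100 nM 5-HT stimulation for 30 min. cAMP measured by HTRF (d2-labeled cAMP plus cryptate anti-cAMP antibody, 1 h at room temperature), excitation 314 nm, emission 668 and 620 nm. Single-point inhibition read at […].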

[2] = target: T1, 5-hydroxytryptamine receptor 6; assay: Antagonist activity at human 5-HT6 receptor expressed in human HeLa cells assessed as inhibition of 5-HT-induced cAMP accumulation pretreated for 10 mins before 5-HT addition measured after 30 mins; assay type: functional, cell-based
Rattus norvegicus [3] = assay: Antiallodynic activity in rat spinal nerve ligation neuropathic pain mechanical allodynia model at 100 mg/kg, po after 5 hrs; assay type: functional, organism-based; parameters: dose 100 mg/kg
How it was run: (§1)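 Cold and mechanical allodynia assessed at hours after a single oral 100 mg/kg dose, n = 4 per group; gabapentin 100 mg/kg po as reference.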

Rattus norvegicus [4] = assay: Antiallodynic activity in rat spinal nerve ligation neuropathic pain mechanical allodynia model at 100 mg/kg, po after 1 to 3 hrs; assay type: functional, organism-based; parameters: dose 100 mg/kg; how it was run: as §1
Rattus norvegicus [5] = species: Rattus norvegicus; assay: Ratio of gabapentin antiallodynic activity to compound antiallodynic activity in rat spinal nerve ligation neuropathic pain cold allodynia model; assay type: functional
Rattus norvegicus [6] = assay: Antiallodynic activity in rat spinal nerve ligation neuropathic pain cold allodynia model at 100 mg/kg, po after 1 to 5 hrs; assay type: functional, organism-based; parameters: dose 100 mg/kg; how it was run: as §1
CYP2C19 = CYP2C19 (Homo sapiens, UniProt P33261); assay: Inhibition of human CYP2C19 assessed as residual activity using miconazole as […] at 10 uM relative to control; assay type: ADME; conditions: probe miconazole, read-out: Activity
Chain of CYP2C19 (P33261 whole entry): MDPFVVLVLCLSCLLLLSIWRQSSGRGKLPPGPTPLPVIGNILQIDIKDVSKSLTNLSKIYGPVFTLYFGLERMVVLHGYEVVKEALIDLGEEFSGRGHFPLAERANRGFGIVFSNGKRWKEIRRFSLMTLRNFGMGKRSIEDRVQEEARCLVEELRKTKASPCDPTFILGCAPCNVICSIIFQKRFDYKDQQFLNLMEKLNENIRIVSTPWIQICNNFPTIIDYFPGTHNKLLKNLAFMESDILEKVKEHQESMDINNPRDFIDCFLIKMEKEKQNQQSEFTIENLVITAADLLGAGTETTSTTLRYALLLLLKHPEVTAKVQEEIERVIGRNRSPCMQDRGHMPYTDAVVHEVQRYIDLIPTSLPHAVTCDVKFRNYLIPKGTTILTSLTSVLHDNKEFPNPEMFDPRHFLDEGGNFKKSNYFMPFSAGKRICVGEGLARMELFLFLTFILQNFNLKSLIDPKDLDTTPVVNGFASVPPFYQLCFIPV

CYP3A4 = CYP3A4 (Homo sapiens, UniProt P08684); assay: Inhibition of human CYP3A4 assessed as residual activity using ketoconazole as […] at 10 uM relative to control; assay type: ADME; conditions: probe ketoconazole, read-out: Activity
Chain of CYP3A4 (P08684 whole entry): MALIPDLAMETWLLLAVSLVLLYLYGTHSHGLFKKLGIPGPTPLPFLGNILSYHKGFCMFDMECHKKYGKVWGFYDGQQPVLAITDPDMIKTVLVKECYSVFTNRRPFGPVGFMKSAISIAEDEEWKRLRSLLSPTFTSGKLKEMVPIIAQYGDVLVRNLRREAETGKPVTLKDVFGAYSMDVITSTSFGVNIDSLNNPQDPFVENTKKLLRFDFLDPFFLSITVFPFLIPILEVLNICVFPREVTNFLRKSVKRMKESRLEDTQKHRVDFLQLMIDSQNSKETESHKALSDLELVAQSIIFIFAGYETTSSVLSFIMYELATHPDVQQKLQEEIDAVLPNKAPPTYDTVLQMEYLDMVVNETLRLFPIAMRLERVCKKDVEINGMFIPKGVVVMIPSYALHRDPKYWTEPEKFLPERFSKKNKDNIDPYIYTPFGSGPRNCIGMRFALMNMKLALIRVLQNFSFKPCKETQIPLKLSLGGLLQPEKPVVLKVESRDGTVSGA

CYP2C9 = CYP2C9 (Homo sapiens, UniProt P11712); assay: Inhibition of human CYP2C9 assessed as residual activity using sulfaphenazol as […] at 10 uM relative to control; assay type: ADME; conditions: read-out: Activity
Chain of CYP2C9 (P11712 whole entry): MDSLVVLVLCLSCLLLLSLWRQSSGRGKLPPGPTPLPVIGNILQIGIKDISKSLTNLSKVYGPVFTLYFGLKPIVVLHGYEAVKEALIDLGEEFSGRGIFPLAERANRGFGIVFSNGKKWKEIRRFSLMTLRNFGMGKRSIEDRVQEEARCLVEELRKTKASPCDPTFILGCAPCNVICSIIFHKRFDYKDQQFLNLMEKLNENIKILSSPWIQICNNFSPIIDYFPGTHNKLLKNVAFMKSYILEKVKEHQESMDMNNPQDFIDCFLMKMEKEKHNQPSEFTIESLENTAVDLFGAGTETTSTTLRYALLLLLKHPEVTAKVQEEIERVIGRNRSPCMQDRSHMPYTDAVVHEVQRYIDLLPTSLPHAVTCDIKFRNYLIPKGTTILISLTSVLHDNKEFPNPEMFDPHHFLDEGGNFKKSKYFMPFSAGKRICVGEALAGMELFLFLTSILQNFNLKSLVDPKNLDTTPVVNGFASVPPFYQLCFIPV

CYP2D6 = CYP2D6 (Homo sapiens, UniProt P10635); assay: Inhibition of human CYP2D6 assessed as residual activity using quinidine as […] at 10 uM relative to control; assay type: ADME; conditions: probe quinidine, read-out: Activity
Chain of CYP2D6 (P10635 whole entry): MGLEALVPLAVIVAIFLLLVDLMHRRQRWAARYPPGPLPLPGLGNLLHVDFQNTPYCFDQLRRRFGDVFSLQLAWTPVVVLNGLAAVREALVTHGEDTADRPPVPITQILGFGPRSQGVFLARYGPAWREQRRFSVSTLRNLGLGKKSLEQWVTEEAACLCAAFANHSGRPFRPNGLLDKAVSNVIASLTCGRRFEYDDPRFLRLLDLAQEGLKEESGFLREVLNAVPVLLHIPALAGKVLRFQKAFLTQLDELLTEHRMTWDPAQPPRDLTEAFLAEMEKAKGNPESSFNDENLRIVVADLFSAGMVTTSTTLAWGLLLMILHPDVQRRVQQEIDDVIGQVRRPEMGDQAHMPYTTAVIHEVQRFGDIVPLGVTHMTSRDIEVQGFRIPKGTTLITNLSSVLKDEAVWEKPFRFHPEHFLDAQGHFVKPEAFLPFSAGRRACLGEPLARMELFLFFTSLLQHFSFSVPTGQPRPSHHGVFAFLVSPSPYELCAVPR

[7] = Metabolic stability in human liver microsomes assessed as compound remaining after 30 mins; assay type: ADME, Microsome; conditions: read-out: Stability
How it was run: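 Compounds incubated with human hepatic microsomes; percent of parent concentration remaining at 30 min.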

CYP1A2 = target: T2, CYP1A2 (Homo sapiens, UniProt P05177); assay: Inhibition of human CYP1A2 assessed as residual activity using alpha-naphthoflavon as […] at 10 uM relative to control; assay type: ADME; conditions: read-out: Activity
T2 sequence (P05177 whole entry): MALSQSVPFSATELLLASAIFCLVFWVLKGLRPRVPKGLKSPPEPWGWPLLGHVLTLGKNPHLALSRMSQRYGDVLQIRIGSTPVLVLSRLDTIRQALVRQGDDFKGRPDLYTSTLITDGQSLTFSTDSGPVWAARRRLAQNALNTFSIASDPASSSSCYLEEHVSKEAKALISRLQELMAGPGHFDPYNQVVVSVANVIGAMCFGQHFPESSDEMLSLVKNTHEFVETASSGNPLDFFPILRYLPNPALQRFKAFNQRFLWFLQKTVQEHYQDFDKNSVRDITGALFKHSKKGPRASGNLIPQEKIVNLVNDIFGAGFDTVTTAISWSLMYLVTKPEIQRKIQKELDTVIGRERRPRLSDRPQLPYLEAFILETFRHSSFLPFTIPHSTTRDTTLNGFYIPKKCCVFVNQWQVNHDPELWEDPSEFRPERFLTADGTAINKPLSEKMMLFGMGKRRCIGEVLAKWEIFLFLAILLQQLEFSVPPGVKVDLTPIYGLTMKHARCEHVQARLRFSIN

| Compound | inhibition [1] [%] | IC50 [2] [µM] | other results |
| --- | --- | --- | --- |
| COc1ccc(S(=O)(=O)Nc2n[nH]c3c2CCN(CC2CCNCC2)C3=O)cc1 | 15.1 |  |  |
| Cc1ccc(F)c(S(=O)(=O)Nc2n[nH]c3c2CCN(CC2CCNCC2)C3=O)c1 | 30.6 |  |  |
| Cc1ccc(N2CCc3c(NS(=O)(=O)c4cccc(Cl)c4)n[nH]c3C2=O)cc1 | 5.4 |  |  |
| COc1cccc(S(=O)(=O)Nc2n[nH]c3c2CCN(c2ccc(C)cc2)C3=O)c1 | 63.2 | 6.77 |  |
| COc1ccc(N2CCc3c(NS(=O)(=O)c4cccc(OC)c4)n[nH]c3C2=O)cc1 | 63.3 | 7.08 |  |
| Cc1ccc(N2CCc3c(NS(=O)(=O)c4cccc(F)c4)n[nH]c3C2=O)cc1 | 18.1 |  |  |
| COc1ccc(S(=O)(=O)Nc2n[nH]c3c2CCN(C2CCNCC2)C3=O)cc1 | 26.1 |  |  |
| Cc1ccc(N2CCc3c(NS(=O)(=O)c4cccc(C(F)(F)F)c4)n[nH]c3C2=O)cc1 | 69 | 3.28 |  |
| O=C1c2[nH]nc(NS(=O)(=O)c3cccc(Cl)c3)c2CCN1CC1CCNCC1 | 31 |  |  |
| COc1ccc(OC)c(S(=O)(=O)Nc2n[nH]c3c2CCN(c2ccc(C)cc2)C3=O)c1 | 3.8 |  |  |
| Cc1ccc(N2CCc3c(NS(=O)(=O)c4cccc(Cl)c4C)n[nH]c3C2=O)cc1 | 92.2 | 1.66 |  |
| O=C1c2[nH]nc(NS(=O)(=O)c3cccc4ccccc34)c2CCN1CC1CCNCC1 | 94.1 | 0.31 | Activity (Rattus norvegicus [3]): inactive; Activity (Rattus norvegicus [4]): Active; Ratio (Rattus norvegicus [5]): 5; Activity (Rattus norvegicus [6]): Active; activity at 10 µM (CYP2C19): 104%; activity at 10 µM (CYP3A4): 17.8%; activity at 10 µM (CYP2C9): 98.4%; activity at 10 µM (CYP2D6): 97.2%; remaining at 0.5 h [7]: 90.8%; activity at 10 µM (CYP1A2): 79.1% |
| Cc1ccc(N2CCc3c(NS(=O)(=O)c4cc(C)ccc4F)n[nH]c3C2=O)cc1 | 25.9 |  |  |
| O=C1c2[nH]nc(NS(=O)(=O)c3cccc4ccccc34)c2CCN1C1CCNCC1 | 89.5 | 0.77 | activity at 10 µM (CYP2C19): 99.8%; activity at 10 µM (CYP3A4): 16.7%; activity at 10 µM (CYP2C9): 94.5%; activity at 10 µM (CYP2D6): 95.1%; remaining at 0.5 h [7]: 101%; activity at 10 µM (CYP1A2): 67.7% |
| Cc1ccc(N2CCc3c(NS(=O)(=O)c4ccc(F)cc4)n[nH]c3C2=O)cc1 | 67.9 | 5.22 |  |
| COc1ccc(N2CCc3c(NS(=O)(=O)c4ccccc4)n[nH]c3C2=O)cc1 | 30.6 |  |  |
| CC(C)(C)c1ccc(S(=O)(=O)Nc2n[nH]c3c2CCN(CC2CCNCC2)C3=O)cc1 | 11.5 |  |  |
| Cc1ccc(N2CCc3c(NS(=O)(=O)c4ccccc4)n[nH]c3C2=O)cc1 | 23.5 |  |  |
| COc1ccc(N2CCc3c(NS(=O)(=O)c4ccc(F)cc4)n[nH]c3C2=O)cc1 | 30.6 |  |  |
| O=C1c2[nH]nc(NS(=O)(=O)c3ccc4ccccc4c3)c2CCN1CC1CCNCC1 | 40.9 |  |  |
| Cc1ccc(N2CCc3c(NS(=O)(=O)c4ccccc4F)n[nH]c3C2=O)cc1 | 29.6 |  |  |
| COc1ccc(NS(=O)(=O)c2ccc(I)cc2)cc1N1CCN(C)CC1 | 97.7 |  |  |
| Cc1c(Cl)cccc1S(=O)(=O)Nc1n[nH]c2c1CCN(CC1CCNCC1)C2=O | 51.7 |  |  |
| COc1ccc(N2CCc3c(NS(=O)(=O)c4cccc(F)c4)n[nH]c3C2=O)cc1 | 95.2 | 0.58 | activity at 10 µM (CYP2C19): 81.8%; activity at 10 µM (CYP3A4): 19.5%; activity at 10 µM (CYP2C9): 78.6%; activity at 10 µM (CYP2D6): 87.8%; remaining at 0.5 h [7]: 96.3%; activity at 10 µM (CYP1A2): 63.5% |
